ChEMBL document CHEMBL1143829, “Lack of effect of DX-619, a novel des-fluoro(6)-quinolone, on glomerular filtration rate measured by serum clearance of cold iohexol” (Antimicrob Agents Chemother, 2007)

Tests used:
[1] = tested on: Homo sapiens; experiment: Effect on glomerular filtration rate in human assessed as iohexol clearance rate in plasma per 1.73 m2 at 800 mg, iv after 4 days relative to baseline; type: functional
Outline: (§1)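 GFR was measured as plasma clearance of iohexol. A single 20 ml bolus (300 mg/ml) was given on days 1, 4 and 11, timed to match 1 h after the end of the day-4 infusion. Blood was drawn at 120, 150, 180, 210, 240, 270 and 300 min and assayed by HPLC-UV. CL0 = dose × b/c1, with b and c1 from linear regression. Change from baseline used a noninferiority mixed-effects comparison with 95% CI.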

[2] = tested on: Homo sapiens; experiment: Effect on glomerular filtration rate in human assessed as creatinine clearance rate in plasma per 1.73 m2 at 800 mg, iv after 4 days relative to baseline; type: functional
[3] = Clearance in human plasma after 4 days
[4] = Tmax in human plasma; type: ADME, organism-based
Outline: (§2)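 Plasma was sampled predose, at end of infusion, and 1, 3 and 9 h post-infusion on days 1 and 4, plus 24 h post-infusion on day 5. Drug was assayed by validated LC-MS/MS (0.02–10 µg/ml). Noncompartmental analysis; Cmax taken by observation without interpolation, with Tmax; day-4 values treated as steady state.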

[5] = tested on: Homo sapiens; experiment: Effect on renal function in human assessed as serum creatinine concentration at 800 mg, iv after 11 days relative to baseline; type: functional
[6] = tested on: Homo sapiens; experiment: Effect on glomerular filtration rate in human assessed as iohexol clearance rate in plasma per 1.73 m2 at 800 mg, iv after 11 days relative to baseline; type: functional; outline: as §1
[7] = Renal clearance in human urine after 4 days; type: ADME, organism-based; conditions: read-out: CL_renal (converted)
Outline: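 Steady-state AUC (AUCss,24) covered 25 h from the start of the day-4 infusion to 24 h after it (linear up/log down rule). CL = dose/AUCss,24. Urine from 0–24 h on day 4 was assayed by LC-MS/MS, and renal clearance = Xu(0–24)/AUCss,24.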

[8] = Cmax at steady state in human after 4 days; type: ADME, organism-based; conditions: in vivo; outline: as §2
[9] = tested on: Homo sapiens; experiment: Effect on renal function in human assessed as creatinine clearance in 24 hrs urine sample at 800 mg, iv after 4 days relative to baseline; type: functional
Outline: (§3)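 Urine was collected over 24 h at baseline (−24 to 0 h), on day 4 (72–96 h) and on day 11 (240–264 h). CLCR = urinary creatinine amount / (SCr × 24 h) × (1.73/BSA), using SCr measured at the start of each collection.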

[10] = tested on: Homo sapiens; experiment: Effect on renal function in human assessed as blood urea nitrogen concentration at 800 mg, iv after 4 days relative to baseline; type: functional
[11] = tested on: Homo sapiens; experiment: Effect on renal function in human assessed as blood urea nitrogen concentration at 800 mg, iv after 11 days relative to baseline; type: functional
[12] = tested on: Homo sapiens; experiment: Effect on glomerular filtration rate in human assessed as creatinine clearance rate in plasma per 1.73 m2 at 800 mg, iv after 11 days relative to baseline; type: functional
[13] = Protein binding in human plasma; type: ADME, organism-based; conditions: read-out: PPB (converted)
Outline: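 Plasma ultrafiltrate and matching plasma were sampled on days 1 and 4, predose and 1 and 4 h after infusion start, and assayed by LC-MS/MS (ultrafiltrate range 0.01–5.0 µg/ml). Binding at each time point was calculated from free ultrafiltrate versus total plasma concentration.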

[14] = tested on: Homo sapiens; experiment: Effect on renal function in human assessed as creatinine clearance in 24 hrs urine sample at 800 mg, iv after 11 days relative to baseline; type: functional; outline: as §3
[15] = Cmax […] in human after 1 day; type: ADME, organism-based; conditions: in vivo; outline: as §2
[16] = tested on: Homo sapiens; experiment: Effect on renal function in human assessed as serum creatinine concentration at 800 mg, iv after 4 days relative to baseline; type: functional

- clearance [3]: 166 mL/min
- Tmax [4]: 1.25 h
- CL renal at 96 h [7]: 43.3 mL/min
- Cmax [8]: 8850 ng/mL
- fraction unbound [13]: 0.35
- Cmax [15]: 8210 ng/mL
Structure (SMILES): COc1c(N2CC[C@@H](C3(N)CC3)C2)ccc2c(=O)c(C(=O)O)cn([C@@H]3C[C@@H]3F)c12
- Activity [1]: 1.12 mL/min
- Activity [2]: 95.52 mL/min
- Activity [5]: 0.09
- Activity [6]: -2.44 mL/min
- Activity [9]: -32.8
- Activity [10]: 0.69
- Activity [11]: -2.06
- Activity [12]: 94.3 mL/min
- Activity [14]: -3.4
- Activity [16]: 0.3
